# Assay results published in article PMC6142410 (Current Drug Discovery Technologies, 2018).
# How the values were obtained:
# [1] = tested on: human plasma prothrombin time; assay: Human plasma prothrombin time; type: biochemical; settings: concentration that doubled the prothrombin time in human plasma; Thromborel S
# How it was run: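 KM-2 control plasma mixed with test compound solution and incubated 1 min at 37°C. Clotting triggered with thromboplastin (ISI=1) and time read on a coagulometer. The concentration doubling PT was estimated by regression from dose-response curves.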
# human FXa = human FXa (Homo sapiens, UniProt P00742); assay: Factor Xa inhibition, chromogenic substrate assay; type: biochemical
# Sequence of human FXa (P00742 235-488 limits assumed): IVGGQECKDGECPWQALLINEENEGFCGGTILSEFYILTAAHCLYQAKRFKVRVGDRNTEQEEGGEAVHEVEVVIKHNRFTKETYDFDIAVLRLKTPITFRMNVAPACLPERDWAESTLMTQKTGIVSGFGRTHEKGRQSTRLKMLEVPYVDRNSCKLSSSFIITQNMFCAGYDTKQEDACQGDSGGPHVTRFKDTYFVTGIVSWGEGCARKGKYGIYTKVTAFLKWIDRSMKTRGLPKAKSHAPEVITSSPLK
# Sequence of human FXa (P00742 41-179 partner limits assumed): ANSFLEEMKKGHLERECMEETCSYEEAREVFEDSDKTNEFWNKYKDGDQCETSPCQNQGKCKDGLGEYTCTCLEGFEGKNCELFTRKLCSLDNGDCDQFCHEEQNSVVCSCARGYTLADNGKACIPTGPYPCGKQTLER
# How it was run: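 Human FXa (0.0625 U/mL) and test compound in aqueous 5% (v/v) DMSO mixed in Tris-BSA buffer (0.2 M NaCl, 0.1 M Tris, 0.2% BSA, pH 7.4). Chromogenic substrate added to start the reaction, then 10 s stirring. OD at 405 nm followed over time against a DMSO-only reference. Inhibition = 1 − OD(inhibitor)/OD(reference). IC50 derived from the concentration dependence.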
IC50 (human FXa),SMILES,PTx2 [1]
0.15 ± 0.03 nM,"CNC(=O)N(C)c1ccc(C(=O)Nc2ccc(C)cc2C(=O)Nc2ccc(Cl)cn2)cc1 [Compound 117, N-(5-chloropyridin-2-yl)-5-methyl-2-[(4-{methyl[(methylamino)carbonyl]amino}benzoyl)amino]benzamide]",2.0 ± 0.4 µM
0.8 ± 0.2 nM,"CC(=N)N(C)c1ccc(C(=O)Nc2ccc(C)cc2C(=O)Nc2ccc(Cl)cn2)c(F)c1 [Compound 302, N-(2-{[(5-chloropyridin-2-yl)amino]carbon-yl}-4-methylphenyl)-4-[ethanimidoyl(methyl)amino]-2-fluorobenzamide]",0.09 ± 0.02 µM
2 ± 0.2 nM,"CC(=N)N(C)c1ccc(C(=O)Nc2ccccc2C(=O)Nc2ccc(Cl)cn2)cc1 [Compound 310, N-(5-chloropyridin-2-yl)-2-({4-[ethanimidoyl (methyl)amino]benzoyl}amino)benzamide]",0.50 ± 0.12 µM
1 ± 0.2 nM,"COc1cc(N(C)C(C)=N)ccc1C(=O)Nc1ccc(C)cc1C(=O)Nc1ccc(Cl)cn1 [Compound 307, N-(2-{[(5-chloropyridin-2-yl)amino]carbonyl}-4-methylphenyl)-4-[ethanimidoyl(methyl)amino]-2-methoxybenzamide]",2.0 ± 0.4 µM
0.25 ± 0.05 nM,"CNC(=O)N(C)c1ccc(C(=O)Nc2ccccc2C(=O)Nc2ccc(Cl)cn2)cc1 [Compound 317, N-(5-chloropyridin-2-yl)-2-[(4-{methyl[ (methylamino)carbonyl]amino}benzoyl)amino]benzamide]",3.0 ± 0.6 µM
0.15 ± 0.03 nM,"CNC(=O)N(C)c1ccc(C(=O)Nc2ccc(C)cc2C(=O)Nc2ccc(C)cc2)cc1 [Compound 312, 5-methyl-2-[(4-{methyl[(methylamino)carbonyl]amino}benzoyl)amino]-N-(4-methyl-phenyl)benzamide]",3.0 ± 0.6 µM
1 ± 0.2 nM,"CC(=N)N(C)c1ccc(C(=O)Nc2ccc(Cl)cc2C(=O)Nc2ccc(Cl)cn2)c(F)c1 [Compound 303, N-(4-chloro-2-{[(5-chloropyridin-2-yl)amino]carbonyl}phenyl)-4-[ethanimidoyl (methyl)amino]-2-fluorobenzamide]",0.09 ± 0.02 µM
1 ± 0.2 nM,"CC(=N)N(C)c1ccc(C(=O)Nc2ccc(C)cc2C(=O)Nc2ccc(Cl)cc2)cc1 [Compound 304, N-(4-chlorophenyl)-2-({4-[ethanimidoyl (methyl)amino]benzoyl}amino)-5-methylbenzamide]",>30 µM
2 ± 0.3 nM,"CNC(=O)N(C)c1ccc(C(=O)Nc2ccc(C)cc2C(=O)Nc2ccc(Cl)cc2)cc1 [Compound 311, N-(4-chlorophenyl)-5-methyl-2-[(4-{methyl [(methylamino)carbonyl]amino}benzoyl)amino]benzamide]",>30 µM
